Reference: publication PMC7233370 (Journal of medicinal chemistry, 2020)
Entries after “also recorded” stand apart in the source; their conditions may differ. Values belong to the molecule of their own block, whether it stands above or below them.

Experiments:
yGsy2p [1] = biological target: T1, yGsy2p (Saccharomyces cerevisiae, UniProt P27472); assay: 14C-glucose incorporation assay, yGsy2p inhibition; format: biochemical; conditions: co-variation of UDPG and inhibitor
T1 sequence (P27472 1-705): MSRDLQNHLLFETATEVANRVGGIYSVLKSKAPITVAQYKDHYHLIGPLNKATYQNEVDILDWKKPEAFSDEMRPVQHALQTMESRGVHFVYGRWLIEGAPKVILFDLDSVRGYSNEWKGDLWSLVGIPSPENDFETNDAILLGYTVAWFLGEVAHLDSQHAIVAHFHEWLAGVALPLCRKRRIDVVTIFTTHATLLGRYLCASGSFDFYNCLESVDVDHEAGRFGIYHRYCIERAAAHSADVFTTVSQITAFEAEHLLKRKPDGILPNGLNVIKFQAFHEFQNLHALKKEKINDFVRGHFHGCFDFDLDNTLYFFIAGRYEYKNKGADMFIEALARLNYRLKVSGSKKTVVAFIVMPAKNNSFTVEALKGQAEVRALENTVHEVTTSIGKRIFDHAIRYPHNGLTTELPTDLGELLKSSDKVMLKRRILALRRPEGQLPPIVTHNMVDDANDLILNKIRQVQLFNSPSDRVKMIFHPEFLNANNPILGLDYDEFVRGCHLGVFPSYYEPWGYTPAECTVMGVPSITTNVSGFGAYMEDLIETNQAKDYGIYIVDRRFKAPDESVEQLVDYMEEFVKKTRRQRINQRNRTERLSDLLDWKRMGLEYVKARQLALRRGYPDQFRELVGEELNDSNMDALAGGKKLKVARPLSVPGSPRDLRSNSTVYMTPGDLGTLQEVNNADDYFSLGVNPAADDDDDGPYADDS

[2] = biological target: T2, GS activity in Rat-1 cell lysates (Rattus norvegicus, UniProt A2RRU1); assay: GS activity in Rat-1 cell lysates, 14C-glucose incorporation; format: biochemical; conditions: 100 μM compound; 0.75 mg/mL lysate; 0.2 mM UDPG, 1 mM G6P
T2 sequence (A2RRU1 1-738): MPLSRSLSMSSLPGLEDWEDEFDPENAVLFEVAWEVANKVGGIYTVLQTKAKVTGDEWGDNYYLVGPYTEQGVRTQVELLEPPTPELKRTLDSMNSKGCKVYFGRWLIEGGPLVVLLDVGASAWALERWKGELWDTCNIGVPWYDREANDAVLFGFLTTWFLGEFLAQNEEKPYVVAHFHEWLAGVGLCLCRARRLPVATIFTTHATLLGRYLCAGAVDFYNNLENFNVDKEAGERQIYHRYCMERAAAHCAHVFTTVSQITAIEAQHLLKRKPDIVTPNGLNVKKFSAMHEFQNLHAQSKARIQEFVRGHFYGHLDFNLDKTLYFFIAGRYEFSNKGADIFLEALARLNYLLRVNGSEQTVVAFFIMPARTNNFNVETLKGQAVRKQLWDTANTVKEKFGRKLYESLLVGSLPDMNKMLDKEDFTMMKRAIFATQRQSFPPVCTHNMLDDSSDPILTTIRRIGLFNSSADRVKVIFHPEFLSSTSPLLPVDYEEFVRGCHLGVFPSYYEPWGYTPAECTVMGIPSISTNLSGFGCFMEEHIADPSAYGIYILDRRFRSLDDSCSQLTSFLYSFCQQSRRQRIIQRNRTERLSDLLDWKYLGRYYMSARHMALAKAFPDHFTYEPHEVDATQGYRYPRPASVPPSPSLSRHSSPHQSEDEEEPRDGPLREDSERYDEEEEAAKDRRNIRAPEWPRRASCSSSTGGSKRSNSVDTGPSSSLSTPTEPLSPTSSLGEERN
Summary of the method: (§1)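 Rat-1 fibroblasts were grown in DMEM/10% FBS to confluence. Cells were lysed in EDTA/EGTA/NaF buffer with protease inhibitors, vanadate and Triton, freeze-scraped, sonicated, and the lysate diluted 2-fold. Assay: 50 mM Tris-HCl pH 7.8, 6.7 mg/ml glycogen, 0.2 mM UDPG, 1 mM G6P, 2% DMSO, test compound 100 µM. Read-out: 14C-glucose incorporation as % of DMSO control.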

hGYS1Δ634S8,11N = biological target: T3, hGYS1Δ634S8,11N (Homo sapiens, UniProt P13807, S11N/S8N); assay: 14C-glucose incorporation assay, hGYS1Δ634S8,11N inhibition; format: biochemical; conditions: read-out: inhibition of truncated hGYS1 (hGYS1Δ634S8,11N)
T3 sequence (P13807 1-634 S8N/S11N limits assumed): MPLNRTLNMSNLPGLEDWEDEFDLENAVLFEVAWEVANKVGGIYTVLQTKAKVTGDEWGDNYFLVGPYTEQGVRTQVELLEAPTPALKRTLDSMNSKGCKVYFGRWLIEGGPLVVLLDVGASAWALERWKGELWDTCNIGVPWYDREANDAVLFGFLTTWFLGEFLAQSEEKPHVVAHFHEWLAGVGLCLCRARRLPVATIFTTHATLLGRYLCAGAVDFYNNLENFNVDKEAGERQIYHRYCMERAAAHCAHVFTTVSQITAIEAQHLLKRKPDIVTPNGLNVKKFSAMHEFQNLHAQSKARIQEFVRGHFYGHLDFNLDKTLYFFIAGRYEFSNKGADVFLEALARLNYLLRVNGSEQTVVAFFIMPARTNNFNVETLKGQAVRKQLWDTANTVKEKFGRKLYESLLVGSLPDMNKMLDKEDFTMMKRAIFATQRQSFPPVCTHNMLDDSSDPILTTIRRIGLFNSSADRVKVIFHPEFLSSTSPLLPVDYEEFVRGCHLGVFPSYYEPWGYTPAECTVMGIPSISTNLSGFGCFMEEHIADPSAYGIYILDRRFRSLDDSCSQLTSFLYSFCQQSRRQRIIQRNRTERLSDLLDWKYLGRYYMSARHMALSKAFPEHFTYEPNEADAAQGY

[3] = biological target: T4, GS activity in HEK293-PTG cell lysates (Homo sapiens, UniProt P13807); assay: GS activity in HEK293-PTG cell lysates, 14C-glucose incorporation; format: biochemical; conditions: 100 μM compound; 0.15 mg/mL lysate; 0.2 mM UDPG, 1 mM G6P
T4 sequence (P13807 1-737): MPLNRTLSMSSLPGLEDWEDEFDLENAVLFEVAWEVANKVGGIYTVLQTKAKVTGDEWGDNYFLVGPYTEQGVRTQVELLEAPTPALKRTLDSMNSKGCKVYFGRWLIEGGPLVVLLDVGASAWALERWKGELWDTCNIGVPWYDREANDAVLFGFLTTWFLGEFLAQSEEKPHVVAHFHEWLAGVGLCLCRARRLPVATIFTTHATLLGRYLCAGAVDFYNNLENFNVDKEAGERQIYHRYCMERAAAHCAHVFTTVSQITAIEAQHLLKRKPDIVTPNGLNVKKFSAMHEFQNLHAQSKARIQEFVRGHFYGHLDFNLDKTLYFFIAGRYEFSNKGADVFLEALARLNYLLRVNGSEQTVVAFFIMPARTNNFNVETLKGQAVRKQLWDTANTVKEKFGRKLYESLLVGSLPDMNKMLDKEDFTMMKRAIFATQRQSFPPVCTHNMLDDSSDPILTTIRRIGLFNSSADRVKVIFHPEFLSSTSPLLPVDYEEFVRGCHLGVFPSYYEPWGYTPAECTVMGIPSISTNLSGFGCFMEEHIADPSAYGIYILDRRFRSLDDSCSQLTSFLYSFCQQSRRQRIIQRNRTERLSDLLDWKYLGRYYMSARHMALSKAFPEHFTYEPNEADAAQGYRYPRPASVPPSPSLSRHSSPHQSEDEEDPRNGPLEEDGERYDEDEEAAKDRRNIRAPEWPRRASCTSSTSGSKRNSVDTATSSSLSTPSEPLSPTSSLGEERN
Summary of the method: as §1, with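 “HEK293 cells stably transfected with mouse PTG (hygromycin-selected mixed clones)” for “Rat-1 fibroblasts”, “grown” for “grown in DMEM/10% FBS”, “10-fold.” for “2-fold.”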

wild-type hGYS1 = biological target: T5, wild-type hGYS1 (Homo sapiens, UniProt P13807); assay: 14C-glucose incorporation assay, wild-type hGYS1 inhibition; format: biochemical; conditions: for improvement in potency toward hGYS1 relative to H23: ratio of IC50 values versus H23
T5 sequence (P13807 1-737): T4 sequence (P13807 1-737)

hGYS1 [4] = biological target: T6, hGYS1 (Homo sapiens, UniProt P13807); assay: Activation of hGYS1 by G6P or GlcN6P, 14C-glucose incorporation assay; format: biochemical
T6 sequence (P13807 1-737): T4 sequence (P13807 1-737)
Summary of the method: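 Full-length human GYS1 was expressed in insect cells. Radiochemical 14C-glucose incorporation assay run at varied G6P or GlcN6P. % activation was plotted against activator concentration and fitted to a hyperbolic binding equation to give AC50. Done in triplicate.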

yGsy2p [5] = biological target: T1, yGsy2p; assay: Fluorescence polarization saturation binding of tracer to yGsy2p
Summary of the method: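 Yeast Gsy2p titrated from 0 to 50 µM against 20 nM final fluorescein-labelled glucosamine-6-phosphate tracer in 15 mM Tris-HCl pH 7.8, 15 mM NaCl. Incubated 10 min at 25°C, then polarization read (ex 485/em 535 nm, mP). Saturation curve fitted to a hyperbolic equation for Kd. Triplicate.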

yGsy2p [6] = biological target: T1, yGsy2p; assay: Fluorescence polarization competitive displacement of tracer from yGsy2p; format: binding
Summary of the method: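 Fluorescein-labelled glucosamine-6-phosphate tracer at 20 nM final with 4.2 µM yeast Gsy2p in 15 mM Tris-HCl pH 7.8, 15 mM NaCl. Unlabelled G6P titrated from 0.68 µM to 40 mM. Incubated 10 min at 25°C, then polarization read (ex 485/em 535 nm, mP). EC50 of the displacement fit taken as Kd. Triplicate.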

yGsy2p [7] = biological target: T1, yGsy2p; assay: Activation of yGsy2p by G6P, 14C-glucose incorporation assay; format: biochemical
Summary of the method: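 His-tagged yeast Gsy2p was expressed in E. coli BL21(DE3) and purified by Ni-NTA then Q-Sepharose. Radiochemical 14C-glucose incorporation assay run at varied G6P. % activation was fitted to a hyperbolic binding equation to give AC50. Done in triplicate.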

hGYS1 [8] = biological target: T6, hGYS1; assay: Fluorescence polarization displacement of tracer from hGYS1; format: binding; conditions: FP assay with hGYS1
yGsy2p Y513L mutant = yGsy2p Y513L mutant (Saccharomyces cerevisiae, UniProt P27472, Y513L); assay: Inhibition of yGsy2p active-site mutant Y513L; format: biochemical; conditions: saturating G6P (7.2 mM)
Chain of yGsy2p Y513L mutant (P27472 whole entry Y513L): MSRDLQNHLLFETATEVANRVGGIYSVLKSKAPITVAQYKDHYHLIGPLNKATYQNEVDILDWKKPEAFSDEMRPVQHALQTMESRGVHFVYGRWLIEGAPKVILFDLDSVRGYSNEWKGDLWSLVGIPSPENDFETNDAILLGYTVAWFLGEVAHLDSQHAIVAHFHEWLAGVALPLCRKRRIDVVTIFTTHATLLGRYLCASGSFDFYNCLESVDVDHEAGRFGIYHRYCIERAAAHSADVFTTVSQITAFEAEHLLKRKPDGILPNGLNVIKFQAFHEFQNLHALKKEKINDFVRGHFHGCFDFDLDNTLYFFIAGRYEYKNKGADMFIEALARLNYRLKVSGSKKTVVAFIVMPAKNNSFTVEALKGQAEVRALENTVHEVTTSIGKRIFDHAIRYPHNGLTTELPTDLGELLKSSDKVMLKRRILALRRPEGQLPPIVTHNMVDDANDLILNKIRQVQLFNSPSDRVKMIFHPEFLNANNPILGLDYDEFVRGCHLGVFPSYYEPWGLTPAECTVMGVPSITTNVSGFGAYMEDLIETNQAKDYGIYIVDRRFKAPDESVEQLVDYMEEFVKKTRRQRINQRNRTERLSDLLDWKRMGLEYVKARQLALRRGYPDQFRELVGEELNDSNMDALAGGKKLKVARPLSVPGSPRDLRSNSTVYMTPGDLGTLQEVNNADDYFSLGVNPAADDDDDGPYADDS

SMILES: N[C@H]1C(O)O[C@H](COP(=O)(O)O)[C@@H](O)[C@@H]1O (stereo partly drawn) [GlcN6P, glucosamine-6-phosphate]
AC50 (hGYS1 [4]): 5900 ± 100 µM

SMILES: O=c1ccn([C@@H]2O[C@H](COP(=O)(O)OP(=O)(O)O)[C@@H](O)[C@H]2O)c(=O)[nH]1 [UDP, reference compound]
mode of inhibition of yGsy2p with respect to varied UDPG (yGsy2p [1]): competitive

SMILES: O=C[C@H](O)[C@@H](O)[C@H](O)[C@H](O)COP(=O)(O)O [Compound G6P, glucose-6-phosphate]
Kd (yGsy2p [6]): 70.9 ± 3.6 µM
AC50 (yGsy2p [7]): 98.1 ± 3.1 µM
AC50 (hGYS1 [4]): 1600 ± 100 µM
displacement of GlcN6P-coupled fluorophore or fluorophore alone from hGYS1 (hGYS1 [8]): unable to displace

SMILES: Oc1ccc(-c2c(-c3ccc(O)c(O)c3O)n[nH]c2C(F)(F)F)cc1 [Compound 23, 4-(4-(4-hydroxyphenyl)-3-(trifluoromethyl)-1H-pyrazol-5-yl)pyrogallol]
improvement in potency toward hGYS1 relative to H23 (wild-type hGYS1): more than 300 fold
mode of inhibition for wild-type hGYS1 (wild-type hGYS1; versus UDPG): competitive
inhibition of Y513L mutant compared with wild-type yGsy2p (yGsy2p Y513L mutant): compromised; also recorded: decreased potency

Now from value to molecule:

mode of inhibition of yGsy2p with respect to varied UDPG (yGsy2p [1]): competitive
reduction of synthase activity in Rat-1 cell lysate [2]: did not significantly inhibit
inhibition at 100 µM (hGYS1Δ634S8,11N): > 20%
reduction of synthase activity in HEK293-PTG cell lysate [3]: did not significantly inhibit
SMILES: COc1cc(-c2c(-c3ccccc3)ncn2CCC2CCCN2C)ccc1O (racemic) [Compound H23, (rac)-2-methoxy-4-(1-(2-(1-methylpyrrolidin-2-yl)ethyl)-4-phenyl-1H-imidazol-5-yl)phenol]

improvement in potency toward hGYS1 relative to H23 (wild-type hGYS1): 16 fold
SMILES: Cc1[nH]nc(-c2ccc(O)c(O)c2O)c1-c1ccc(Cl)cc1 [Compound 11]

Kd (yGsy2p [5]): 7.6 ± 0.7 µM
SMILES: O=C(CSCCC(=O)N[C@@H]1[C@@H](O)[C@H](O)[C@@H](COP(=O)(O)O)O[C@H]1O)Nc1ccc(-c2c3ccc(=O)cc-3oc3cc(O)ccc23)c(C(=O)O)c1 [GlcN6P-fluorescein-5-Ex]

reduction of synthase activity in Rat-1 cell lysate [2]: did not significantly inhibit
reduction of synthase activity in HEK293-PTG cell lysate [3]: did not significantly inhibit
improvement in potency toward hGYS1 relative to H23 (wild-type hGYS1): 2 fold
SMILES: O=C(O)CCc1ccc(-c2ccccc2)n1-c1ccc(O)cc1 [Compound 7]
